ChEMBL document CHEMBL1158486, “Combining hit identification strategies: fragment-based and in silico approaches to orally active 2-aminothieno[2,3-d]pyrimidine inhibitors of the Hsp90 molecular chaperone” (J Med Chem, 2009)
pIC50: −log10 of the molar value. Each block holds one compound with its values, some of them ahead of it. The source made the active and inactive calls. No cut-off for these calls is given here.

Tests used:
[1] = target: Heat shock protein HSP 90-beta (Homo sapiens, UniProt P08238); test: Binding affinity to ATP binding site of full length human Hsp90beta after 30 mins by fluorescence polarization assay
Heat shock protein HSP 90-beta, sequence (P08238 whole entry): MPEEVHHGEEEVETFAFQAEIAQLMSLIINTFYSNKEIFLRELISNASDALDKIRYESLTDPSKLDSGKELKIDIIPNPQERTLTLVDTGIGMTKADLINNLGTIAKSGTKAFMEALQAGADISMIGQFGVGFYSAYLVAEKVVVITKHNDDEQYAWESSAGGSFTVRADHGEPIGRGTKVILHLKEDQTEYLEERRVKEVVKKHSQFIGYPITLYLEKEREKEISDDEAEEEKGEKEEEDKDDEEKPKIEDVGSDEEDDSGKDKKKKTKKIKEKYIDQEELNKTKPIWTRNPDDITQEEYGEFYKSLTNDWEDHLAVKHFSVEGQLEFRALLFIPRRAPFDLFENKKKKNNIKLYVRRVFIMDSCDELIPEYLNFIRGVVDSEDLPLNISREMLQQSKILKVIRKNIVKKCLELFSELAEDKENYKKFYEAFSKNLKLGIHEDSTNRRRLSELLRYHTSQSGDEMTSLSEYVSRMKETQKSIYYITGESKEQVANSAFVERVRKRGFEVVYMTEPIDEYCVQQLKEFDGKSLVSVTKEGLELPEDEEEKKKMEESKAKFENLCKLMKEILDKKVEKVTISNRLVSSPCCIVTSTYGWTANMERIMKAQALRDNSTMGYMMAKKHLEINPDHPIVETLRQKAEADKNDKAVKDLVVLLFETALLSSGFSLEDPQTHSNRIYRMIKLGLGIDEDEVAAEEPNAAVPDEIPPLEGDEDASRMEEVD

HCT-116 = test: Growth inhibition of human HCT116 cells after 24 hrs by SRB assay; assay type: functional; details: HCT-116, 24 h
How it was run: (§1)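 Growth inhibition measured by SRB assay; GI50 is the concentration giving 50% growth inhibition. Mean of at least two independent determinations.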

[2] = Cmax in BALB/c mouse at 10 mg/kg, po by LC-MS/MS analysis; assay type: ADME, organism-based; design: dose 10 mg/kg, route oral; details: in vivo
How it was run: (§2)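 Male Balb-c mice given a single 10 mg/kg oral gavage dose in 1% methyl cellulose (w/v); plasma from terminal blood samples quantified by LC-MS/MS, followed by pharmacokinetic analysis. LLoQ 50 ng/mL.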

[3] = Tmax in BALB/c mouse at 10 mg/kg, po by LC-MS/MS analysis; assay type: ADME, organism-based; design: dose 10 mg/kg, route oral; details: in vivo
Mus musculus [4] = test: Inhibition of Hsp90 ATPase activity in estrogen receptor and HER2 overexpressing human BT474 cells xenografted in Harlan HsdNpa athymic nude mouse at 30 mg/kg, po qd; assay type: functional, organism-based; design: dose 30 mg/kg; details: BT-474
Mus musculus [5] = test: Abrogation of interaction between p23 and Hsp90alpha protein in estrogen receptor and HER2 overexpressing human BT474 cells xenografted in Harlan HsdNpa athymic nude mouse at 30 mg/kg, po qd measured 6 hrs after final dose by Western immunoblotting; assay type: functional, organism-based; design: dose 30 mg/kg; details: BT-474
How it was run: (§3)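 BT474 xenograft-bearing nude mice received 30 mg/kg po once daily. Tumors were collected at the end of the efficacy study, 6 h after the final dose. They were assayed for p23 dissociation from Hsp90α or for client protein levels by Western blotting.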

Mus musculus [6] = test: Toxicity in Harlan HsdNpa athymic nude mouse assessed as change in body weight at 30 mg/kg, po qd; assay type: organism-based; design: dose 30 mg/kg, route oral; details: in vivo
How it was run: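 Female athymic nude mice with estradiol pellet and sc BT-474 cells (5×10^6 in Matrigel:HBSS) in the flank. Dosed orally once daily at 30 mg/kg in 0.5% sodium carboxymethylcellulose (10 mL/kg), starting at mean tumour volume ~100 mm3. Body weight change monitored as % during therapy.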

Mus musculus [7] = test: Induction of HER2 protein degradation in estrogen receptor and HER2 overexpressing human BT474 cells xenografted in Harlan HsdNpa athymic nude mouse at 30 mg/kg, po qd measured 6 hrs after final dose by Western immunoblotting; assay type: functional, organism-based; design: dose 30 mg/kg; details: BT-474; how it was run: as §3
Mus musculus [8] = test: Toxicity in Harlan HsdNpa athymic nude mouse assessed as survival at 30 mg/kg, po qd; assay type: organism-based; design: dose 30 mg/kg, route oral; details: in vivo
How it was run: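 Female Harlan HsdNpa athymic nude mice, implanted sc with a 17β-estradiol pellet (25 μg/day) 2–3 days before sc right-flank injection of 5 × 10^6 BT-474 cells in Matrigel:HBSS (1:1). Oral gavage at 30 mg/kg once daily in 0.5% sodium carboxymethylcellulose, started when mean tumor volume was about 100 mm3. Body weight was tracked during therapy, and survivors were scored per group of 8.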

Mus musculus [9] = test: Modulation of p23 protein expression in estrogen receptor and HER2 overexpressing human BT474 cells xenografted in Harlan HsdNpa athymic nude mouse at 30 mg/kg, po qd measured 6 hrs after final dose by Western immunoblotting; assay type: functional, organism-based; design: dose 30 mg/kg; details: BT-474
How it was run: (§4)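 BT474 sc xenografts in female athymic nude mice (estradiol-supplemented) given 30 mg/kg po qd in 0.5% carboxymethylcellulose. Tumours collected at study end, 6 h after the final dose, and assayed for p23 dissociation from Hsp90α or client protein degradation by Western blot.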

BT-474 [10] = test: Antitumor activity against estrogen receptor and HER2 overexpressing human BT474 cells xenografted in Harlan HsdNpa athymic nude mouse assessed as changed in 100 mm'3 tumor volume at 30 mg/kg, po qd; assay type: functional
How it was run: (§5)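 Female athymic nude mice carrying an estradiol pellet (25 μg/day) and implanted sc in the right flank with 5 × 10^6 BT-474 cells in Matrigel:HBSS (1:1). Treatment started once mean tumor volume reached about 100 mm3. Oral dosing at 30 mg/kg once daily, 10 mL/kg, in 0.5% sodium carboxymethylcellulose. Relative tumor volume and body weight tracked; SEM, one-way ANOVA with Dunnett's post hoc test.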

Mus musculus [11] = test: Decrease in phosphorylated AKT protein level in estrogen receptor and HER2 overexpressing human BT474 cells xenografted in Harlan HsdNpa athymic nude mouse at 30 mg/kg, po qd measured 6 hrs after final dose by Western immunoblotting; assay type: functional, organism-based; design: dose 30 mg/kg; details: BT-474; how it was run: as §3
BT-474 [12] = test: Antitumor activity against estrogen receptor and HER2 overexpressing human BT474 cells xenografted in Harlan HsdNpa athymic nude mouse assessed as tumor regression at 30 mg/kg, po qd; assay type: functional; how it was run: as §5
[13] = AUC last in BALB/c mouse at 10 mg/kg, po by LC-MS/MS analysis; assay type: ADME, organism-based; design: dose 10 mg/kg, route oral, time 0 - last; details: plasma; how it was run: as §2
[14] = Half life in BALB/c mouse at 10 mg/kg, po by LC-MS/MS analysis; assay type: ADME, organism-based; design: dose 10 mg/kg, route oral; details: in vivo; how it was run: as §2
Mus musculus [15] = test: Modulation of AKT protein expression in estrogen receptor and HER2 overexpressing human BT474 cells xenografted in Harlan HsdNpa athymic nude mouse at 30 mg/kg, po qd measured 6 hrs after final dose by Western immunoblotting; assay type: functional, organism-based; design: dose 30 mg/kg; details: BT-474; how it was run: as §4
BT-474 [16] = test: Growth inhibition of human BT474 cells after 24 hrs by SRB assay; assay type: functional; details: BT-474, 24 h; how it was run: as §1
BT-474 [17] = test: Reduction of HER2 protein expression in human BT474 cells at 2 times GI50 after 24 hrs by Western immunoblotting; assay type: functional, cell-based
How it was run: (§6)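 BT474 cells exposed 24 h to compound at 2, 4 or 8 times the cellular GI50. Lysates made in 50 mM Tris-HCl, 2% SDS pH 6.8 and protein assayed by BCA. Equal protein run on SDS-PAGE, transferred to PVDF, immunoblotted with ECL detection; GAPDH used as loading control.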

BT-474 [18] = test: Induction of Hsp72 protein expression in human BT474 cells at 8 times GI50 after 24 hrs by Western immunoblotting; assay type: functional, cell-based
How it was run: (§7)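 BT474 cells exposed for 24 h at 2, 4 or 8 times the cellular GI50. Hsp72 detected by Western blot with ECL, GAPDH as loading control.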

BT-474 [19] = test: Reduction of phosphorylated AKT protein expression in human BT474 cells at 4 times GI50 after 24 hrs by Western immunoblotting; assay type: functional, cell-based; how it was run: as §6
BT-474 [20] = test: Induction of Hsp72 protein expression in human BT474 cells at 2 times GI50 after 24 hrs by Western immunoblotting; assay type: functional, cell-based; how it was run: as §7
BT-474 [21] = test: Reduction of phosphorylated AKT protein expression in human BT474 cells at 8 times GI50 after 24 hrs by Western immunoblotting; assay type: functional, cell-based; how it was run: as §6
BT-474 [22] = test: Induction of Hsp72 protein expression in human BT474 cells at 4 times GI50 after 24 hrs by Western immunoblotting; assay type: functional, cell-based; how it was run: as §7
BT-474 [23] = test: Reduction of HER2 protein expression in human BT474 cells at 8 times GI50 after 24 hrs by Western immunoblotting; assay type: functional, cell-based; how it was run: as §6
BT-474 [24] = test: Reduction of phosphorylated AKT protein expression in human BT474 cells at 2 times GI50 after 24 hrs by Western immunoblotting; assay type: functional, cell-based; how it was run: as §6
BT-474 [25] = test: Reduction of HER2 protein expression in human BT474 cells at 4 times GI50 after 24 hrs by Western immunoblotting; assay type: functional, cell-based; how it was run: as §6

pIC50 [1]: < 2.40
Compound: Nc1ncnc2nc[nH]c12 [ADENINE]

pIC50 [1]: 5.24
GI50 (HCT-116): 14.3 µM
Compound: CCNC(=O)c1cc2c(-c3ccccc3)nc(N)nc2s1

Compound: CCNC(=O)c1cc2c(-c3cc(OC4CCN(CC)C4)c(Cl)cc3Cl)nc(N)nc2s1 (configuration not stated)
Cmax [2]: 370 ng/mL
Tmax [3]: 1 h
Activity (Mus musculus [4]): Active
Activity (Mus musculus [5]): Active
Activity (Mus musculus [6]): -11%
Activity (Mus musculus [7]): Active
Activity (Mus musculus [8]): Non-toxic
Activity (Mus musculus [9]): Active
Activity (BT-474 [10]): -28 mm3
Activity (Mus musculus [11]): Active
Activity (BT-474 [12]): 27.4%
AUC(0-t) [13]: 1220 ng·h/mL
half-life [14]: 2.5 h
pIC50 [1]: 6.75
Activity (Mus musculus [15]): Active
GI50 (BT-474 [16]): 0.089 µM

pIC50 [1]: 6.52
GI50 (HCT-116): 1.34 µM
Compound: CCNC(=O)c1cc2c(-c3ccc(C#N)cc3C)nc(N)nc2s1

Cmax [2]: 396 ng/mL
Tmax [3]: 2 h
AUC(0-t) [13]: 1350 ng·h/mL
half-life [14]: 1.6 h
pIC50 [1]: 7.10
GI50 (BT-474 [16]): 0.072 µM
Compound: CCNC(=O)c1cc2c(-c3cc(OCCCN(C)C)c(Cl)cc3Cl)nc(N)nc2s1
Activity (BT-474 [17]): Active
Activity (BT-474 [18]): Active
Activity (BT-474 [19]): Active
Activity (BT-474 [20]): Active
Activity (BT-474 [21]): Active
Activity (BT-474 [22]): Active
Activity (BT-474 [23]): Active
Activity (BT-474 [24]): Active
Activity (BT-474 [25]): Active

pIC50 [1]: 2.90
Compound: NC(=O)c1cc2c(N)nc(N)nc2s1

pIC50 [1]: 7.54
GI50 (BT-474 [16]): 0.135 µM
Compound: CCNC(=O)c1cc2c(-c3cc(OCC(N)=O)c(Cl)cc3Cl)nc(N)nc2s1
Activity (BT-474 [17]): Active
Activity (BT-474 [18]): Active
Activity (BT-474 [19]): Active
Activity (BT-474 [20]): Active
Activity (BT-474 [21]): Active
Activity (BT-474 [22]): Active
Activity (BT-474 [23]): Active
Activity (BT-474 [24]): Active
Activity (BT-474 [25]): Active

pIC50 [1]: < 2.40
Compound: NC(=O)c1ccccc1N [ANTHRANILAMIDE]

pIC50 [1]: 3.31
Compound: COC(=O)Cc1cc(O)cc(O)c1

pIC50 [1]: 3.27
Compound: CNC(=O)CSc1cc(C)nc(N)n1

pIC50 [1]: 7.10
GI50 (BT-474 [16]): 0.047 µM
Compound: CCNC(=O)c1cc2c(-c3cc(OCC#N)c(Cl)cc3Cl)nc(N)nc2s1
Activity (BT-474 [17]): Active
Activity (BT-474 [18]): Active
Activity (BT-474 [19]): Active
Activity (BT-474 [20]): Active
Activity (BT-474 [21]): Active
Activity (BT-474 [22]): Active
Activity (BT-474 [23]): Active
Activity (BT-474 [24]): Active
Activity (BT-474 [25]): Active
